Results reported in BindingDB's records for doi:10.1021/jm0500119 (Cnrs-University of Lille 2 Umr 8525, 2005).

Biological target: Peptidyl-prolyl cis-trans isomerase NIMA-interacting 1 (Homo sapiens, UniProt Q13526)
Experiment: Dissociation constant for human peptidyl-prolyl cis-trans isomerase NIMA-interacting 1
Summary of the method: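 15N-labeled Pin1 WW domain (His6-tagged, expressed in E. coli BL21(DE3)) in 25 mM deuterated Tris-HCl pH 6.8, 50 mM NaCl, 5 mM DTT, 2.5 mM EDTA, 10% D2O; 600 MHz 1H-15N HSQC at 293 K. 50 μM protein titrated with ligand 0.025–1 mM final; chemical shift perturbations fitted to a single-site equation for KD.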

Sequence of Peptidyl-prolyl cis-trans isomerase NIMA-interacting 1 (Q13526 whole entry): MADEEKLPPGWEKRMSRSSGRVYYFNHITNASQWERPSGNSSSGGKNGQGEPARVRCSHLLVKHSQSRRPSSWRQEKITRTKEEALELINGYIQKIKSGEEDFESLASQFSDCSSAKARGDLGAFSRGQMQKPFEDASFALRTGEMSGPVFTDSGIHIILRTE

Q: How did the Kd turn out when NC(=O)[C@@H]1CCCN1C(=O)CCNc1c(O)c(=O)c1=O [1-[(S)-3-(2-Hydroxy-3,4-dioxo-cyclobut-1-enylamino)-propionyl]-pyrrolidine-2-carboxylic acid amide] was run?
A: Its Kd is greater than 2000 µM.
